In ChEMBL document CHEMBL1133075, “Synthesis and characterization of a novel class of protein tyrosine phosphatase inhibitors” (Bioorg Med Chem Lett, 2000):

Columns and labels:
[1] = biological target: T1, Tyrosine-protein phosphatase non-receptor type 1 (Homo sapiens, UniProt P18031); test: Compound was evaluated for the inhibition constant against Protein-tyrosine phosphatase (PTP1B )
T1 sequence (P18031 whole entry): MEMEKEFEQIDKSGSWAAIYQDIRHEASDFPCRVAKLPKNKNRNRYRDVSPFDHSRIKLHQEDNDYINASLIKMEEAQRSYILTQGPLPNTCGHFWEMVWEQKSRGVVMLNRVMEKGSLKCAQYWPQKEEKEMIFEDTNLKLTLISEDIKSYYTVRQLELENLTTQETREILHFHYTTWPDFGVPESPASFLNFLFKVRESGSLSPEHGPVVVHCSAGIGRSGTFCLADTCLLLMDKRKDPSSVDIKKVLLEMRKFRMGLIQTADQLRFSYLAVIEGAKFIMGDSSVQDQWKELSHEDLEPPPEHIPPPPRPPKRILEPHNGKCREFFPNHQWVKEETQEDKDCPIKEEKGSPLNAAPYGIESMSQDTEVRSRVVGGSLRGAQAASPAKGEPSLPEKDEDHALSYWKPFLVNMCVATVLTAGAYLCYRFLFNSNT
Summary of the method: (§1)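 pNPP hydrolysis in pH 7.0 buffer of 50 mM 3,3-dimethylglutarate, 1 mM EDTA, ionic strength 0.15 M with NaCl. Reaction started with enzyme and stopped after 2–3 min with 1 N NaOH. Nonenzymatic substrate hydrolysis subtracted via an enzyme-free control. Initial rates taken at eight pNPP levels (0.2–5 Km) at each of three fixed inhibitor concentrations to obtain the inhibition constant.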

[2] = biological target: Dual specificity protein phosphatase 3 (Homo sapiens, UniProt P51452); test: Compound was evaluated for the inhibition constant against dual specificity phosphatase VHR; summary of the method: as §1
Sequence of Dual specificity protein phosphatase 3 (P51452 whole entry): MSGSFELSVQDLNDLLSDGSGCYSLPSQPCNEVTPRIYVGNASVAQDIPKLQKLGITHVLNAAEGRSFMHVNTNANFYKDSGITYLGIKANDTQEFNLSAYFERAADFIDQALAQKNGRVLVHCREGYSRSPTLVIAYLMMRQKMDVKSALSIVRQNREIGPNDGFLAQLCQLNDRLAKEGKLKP

SMILES | Ki [1] [µM] | Ki [2] [µM]
O=P(O)(O)COc1ccc(Cc2ccc(O)cc2)cc1 | 47 | 1300
O=P(O)(O)COc1cccc2c1ccc1ccccc12 | 410 | 570
O=P(O)(O)COc1cccc2ccccc12 | 1300 | 4800
O=C(O)Cc1ccc(OCP(=O)(O)O)cc1 | 1100 | 2600
O=P(O)(O)COc1ccc2ccccc2c1 | 1300 | 5700
O=P(O)(O)COc1ccccc1 [PHENOXYMETHYLPHOSPHONATE] | 3300 | 26000
